# Shown are actives, neighbours in structure and some others; about 3.8% of the full set was active somewhere.
# KCNQ1 inh – blocks the human KCNQ1 potassium channel. B-score at 10 µM. 310,000 tested, 1.3% active. CHO-K1 KCNQ1, FluxOR thallium flux fluorescence; stronger effect = higher value;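 active means compounds whose thallium flux B-score, printed positive for inhibition, exceeds three library SD while starting fluorescence stays within three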;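 further: channel opened by potassium depolarization with thallium stimulus after 20 min compound exposure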
# KCNQ1 pot – human KCNQ1 channel potentiation or activation; B-score at 10 µM; P51787; 310,000 tested, 0.35% active; CHO-K1 KCNQ1, thallium flux FluxOR fluorescence; stronger effect = higher value;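 active means fluorescence ratio B-score, a plate-corrected score, at least three library SD, with initial intensity B-score within 5 SD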
#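 System: CHO-K1 cells stably expressing KCNQ1 / Medium: assay buffer for compound exposure, DMSO matched across wells / Reagent: thallium- and potassium-containing depolarizing buffer / Compound: one concentration, matched DMSO / Incubation: 20 min compound pretreatment at room temperature / Measured by: kinetic FluxOR fluorescence, 10 s baseline plus 110 s post-stimulus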
# Kir21 block – blocks the mouse Kir2.1 inward-rectifier potassium channel | AID 1672 | P35561 | HEK293-Kir2.1, FluxOR thallium flux fluorescence; stronger effect = lower value | B-score at 10 µM | 310,000 tested, 0.85% active;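 active means fluorescence ratio B-score at or below minus 3 SD of library scores, with starting-brightness B-score within 2 SD, cut at about -4.2 in these data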;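 further: channel flux triggered by added potassium and thallium sulfate stimulus; B-score of peak minus minimum fluorescence over baseline after thallium stimulus; more negative B-score means stronger Kir2.1 block with less thallium influx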
# hERG rescue – shields human hERG channel from block by proarrhythmic agents. Q12809. CHO-hERG, FluxOR thallium flux, dofetilide IC70 present. activation (rescue from dofetilide block), less the hit threshold, % at 10 µM. 310,000 tested, 0.51% active. AID 1511;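 active means activation above the mean of controls blocked by dofetilide plus 5 SD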;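 further: thallium influx through hERG after potassium depolarization seen as dye fluorescence rise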
# KCNK3 inh – human KCNK3 channel inhibition, primary screen; CHO-KCNK3 thallium flux, FluxOR fluorescence; stronger effect = lower value; B-score at 10 µM; AID 602410; O14649; 340,000 tested, 0.84% active;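 active means B-score under library mean minus 4 SD, starting fluorescence ratio at most library mean plus 5 SD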;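 further: more negative B-score means stronger inhibition of thallium flux through KCNK3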
# KCNK9 block – inhibitors of human KCNK9 two-pore domain potassium channel. 310,000 tested, 1.2% active. HEK293 KCNK9, FluxOR thallium flux fluorescence; stronger effect = lower value. B-score at 10 µM;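 active means ratio B-score over 3 SD below the library mean, with starting fluorescence within 5 SD of its mean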;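 further: negative B-score means less thallium flux so channel inhibition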
# Target sequence (Q9NPC2 whole entry, looked up, the tested form may be a part): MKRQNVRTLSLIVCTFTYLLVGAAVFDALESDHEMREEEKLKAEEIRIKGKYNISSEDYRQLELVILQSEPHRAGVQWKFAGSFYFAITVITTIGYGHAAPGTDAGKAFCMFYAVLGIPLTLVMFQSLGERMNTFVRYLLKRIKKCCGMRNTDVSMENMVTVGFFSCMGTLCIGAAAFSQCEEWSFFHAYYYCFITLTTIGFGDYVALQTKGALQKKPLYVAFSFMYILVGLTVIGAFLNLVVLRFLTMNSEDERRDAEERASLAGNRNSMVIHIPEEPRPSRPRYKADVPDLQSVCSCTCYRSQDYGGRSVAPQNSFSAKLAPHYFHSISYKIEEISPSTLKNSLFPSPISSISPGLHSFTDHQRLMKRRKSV
# KCNK9 block conf – confirmation of human KCNK9 potassium channel inhibitors | inhibition, % at 10 µM | shares compounds with KCNK9 block | 4,900 tested, 43% active | HEK293 KCNK9 cells, FluxOR thallium flux fluorescence;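 active means thallium signal inhibited by more than 5 SD of the compound-free buffer control wells, on both duplicate plates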;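 further: 0% = assay buffer control wells without compound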
# Kir21 sel – mouse Kir2.1 off-target activity of KCNK9 modulators | 4,900 tested, 4% active | Kir2.1 cells, FluxOR thallium flux fluorescence | AID 492993 | inhibition, % at 10 µM | shares compounds with KCNK9 block;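 active means thallium signal drop more than 5 SD beyond the mean of the no-compound control wells, seen in both duplicate plates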;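 further: signal is fluorescence rise after thallium addition divided by baseline fluorescence; plate controls were assay buffer only for no effect and full block by chlorpromazine control for full effect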
# KCNK9 uninduced – second counter-screen for KCNK9 modulators: effect in non-induced cells; 4,900 tested, 40% active; shares compounds with KCNK9 block; inhibition, % at 10 µM; non-induced KCNK9-HEK293, FluxOR thallium flux;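 active means thallium signal drop beyond 5 SD of the untreated control mean, on both duplicate plates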;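 further: plate controls were buffer only IC0 wells for no effect and SID17386958 at its maximal inhibitory level for full effect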
# Numbers without * were called inactive; i = inactive; · = not tested or not shown.
SMILES,KCNQ1 inh,KCNQ1 pot,Kir21 block,hERG rescue,KCNK3 inh,KCNK9 block,KCNK9 block conf,Kir21 sel,KCNK9 uninduced
COc1ccc(NC(=O)CCSCCC(=O)Nc2ccc(OC)cc2OC)c(OC)c1,i,i,-0.98,-7,i,i,·,·,·
N#Cc1ccc(-c2ccccc2)nc1SCC(=O)c1cccc(Cl)c1,i,i,0,-7,i,-8.7*,34%*,i,46%*
C/C(=N\Nc1cc(C(F)(F)F)ccc1Cl)c1ccccc1O,i,i,0.49,-12,i,i,i,i,i
Cc1ccccc1CN1C(=O)/C(=C\c2ccc(C(=O)NCCN3CCOCC3)cc2)Sc2ccccc21,i,i,-0.01,-13,i,i,·,·,·
Cc1cc(C)cc(NC(=O)Cn2c(-c3ccccc3Cl)nc3ccccc32)c1,i,i,-1.1,-9,i,i,·,·,·
CCC(=O)c1ccc(OCC(=O)Nc2ccccc2C(=O)NC2CC2)cc1,·,·,·,·,i,·,·,·,·
Cc1ccc(CC(=O)NC(C)CCc2ccccc2)cc1 (configuration not stated),i,i,-0.79,-2,i,i,·,·,·
Cc1ccsc1C(=O)Nc1n[nH]c(C(F)(F)F)n1,i,i,0.04,-11,i,i,·,·,·
CN(C/C=C/C#CC(C)(C)C)Cc1cccc2ccccc12,i,i,-0.03,-9,i,i,i,i,i
Cc1c(C)n(CC(O)CN2CCOCC2)c2ccccc12 (configuration not stated),i,i,1.5,-5,i,i,·,·,·
O=S(=O)(Nc1nc(SCc2ccc(Cl)cc2)n[nH]1)c1ccc(F)cc1,i,i,-10*,-6,i,-11*,28%*,38%*,42%*
COC(=O)NCC(C)OC(=O)Nc1cccc(Cl)c1 (configuration not stated),i,i,-0.46,-8,i,i,·,·,·
CCCCNC(=O)N1CCN(c2ccccc2OC)CC1,i,i,0.25,-8,i,i,·,·,·
COc1ccc2oc(=N)c(C(=O)Nc3ccc(Cl)cc3)cc2c1,i,i,-0.46,-5,i,i,·,·,·
O=[N+]([O-])c1ccc(CSc2nnc(SCc3ccc(Cl)cc3)s2)cc1,i,i,-0.49,0,i,-9.3*,45%*,i,46%*
Cc1ccc(COc2ccsc2C(=O)O)cc1,·,·,·,·,i,·,·,·,·
CCOC(=O)c1cc(C#N)c(SCC(N)=O)[nH]c1=O,i,i,-1.2,-11,i,i,·,·,·
Cc1cccc(NC(=O)CCSc2nnc(Cc3ccccc3)o2)c1,i,i,0.57,-10,i,i,i,i,i
COCCn1c(SCc2nnc(-c3ccccc3)o2)nc2sc3c(c2c1=O)CCC3,i,i,0.35,-23,i,-11*,37%*,i,32%*
O=C(Nc1cccc(S(=O)(=O)N2CCCCCC2)c1)c1cc(=O)c2ccccc2o1,i,i,0.11,-11,i,i,·,·,·
COC(=O)c1onc(-c2ccccc2)c1C(=O)OC,i,i,1,-7,i,i,·,·,·
Cc1ccc(CN2CCN(/N=C/c3ccc(C(=O)O)cc3)CC2)cc1,i,i,1.5,-11,i,i,·,·,·
CCC1=NN2C(=N)/C(=C\c3cccn3-c3cccc(Cl)c3)C(=O)N=C2S1,i,i,-0.87,-5,i,i,i,i,i
COc1cc(C2CC(=O)Oc3cc(C)c(Cl)c(C)c32)cc(OC)c1OC (configuration not stated),·,·,·,·,i,·,·,·,·

# Assay outcomes: PubChem, Johns Hopkins Ion Channel Center
